Laboratory results: ChEMBL document CHEMBL5058577, “EUbOPEN Chemogenomics Library 2 (Multiplex)” (2022)

Tested on: HEK-293T
Experiment: Multiplex assay against HEK293T
Assay type: toxicity, cell-based
Details: human
Outline: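 Cells were classed with CellPathfinder machine-learning gating, first as Hoechst high-intensity objects or normal cells, then (normal cells) as healthy, pyknosed or fragmented nuclei, and finally (pyknosed cells) as mitotic or apoptotic. Staining of live cells at seeding used Hoechst33342, BioTracker Green Microtubule Cytoskeleton Dye, MitoTracker Red and Annexin V Alexa Fluor 680, with imaging on a CQ1 microscope at 37°C and 5% CO2 after compound addition. Tubulin, mitochondrial-mass and membrane-permeability phenotypes are per cents of healthy-nucleus cells.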

[1] = 12 h, 1 µM, compound concentration 1 uM, replicate 1
[2] = 12 h, 1 µM, compound concentration 1 uM, replicate 2
[3] = 12 h, 10 µM, compound concentration 10 uM, replicate 1
[4] = 12 h, 10 µM, compound concentration 10 uM, replicate 2
[5] = 24 h, 1 µM, compound concentration 1 uM, replicate 1
[6] = 24 h, 1 µM, compound concentration 1 uM, replicate 2
[7] = 24 h, 10 µM, compound concentration 10 uM, replicate 1
[8] = 24 h, 10 µM, compound concentration 10 uM, replicate 2
[9] = 48 h, 1 µM, compound concentration 1 uM, replicate 1
[10] = 48 h, 1 µM, compound concentration 1 uM, replicate 2
[11] = 48 h, 10 µM, compound concentration 10 uM, replicate 1
[12] = 48 h, 10 µM, compound concentration 10 uM, replicate 2

## COc1cc(NC(=O)CCN2CCC(OC(=O)Nc3ccccc3-c3ccccc3)CC2)c(Cl)cc1CNC[C@H](O)c1ccc(O)c2[nH]c(=O)ccc12 [BATEFENTEROL]
[1]
  Population Apoptotic (%): 42%
  Population Fragmented Nuclei (%): 4%
  Population Healthy Nuclei (%): 81%
  Population Hoechst High Intensity Objects (%): 7%
  Population Membrane Permeable-Phenotype (%): 0%
  Population Mitochondria Different-Phenotype (%): 65%
  Population Mitotic Cells (%): 57%
  Population Normal (%): 92%
  Population Pyknosed Nuclei (%): 14%
  Population Tubulin-Different-Phenotype (%): 44%
  Total Cell Count: 420
[2]
  Population Apoptotic (%): 47%
  Population Fragmented Nuclei (%): 3%
  Population Healthy Nuclei (%): 78%
  Population Hoechst High Intensity Objects (%): 8%
  Population Mitochondria Different-Phenotype (%): 84%
  Population Mitotic Cells (%): 52%
  Population Normal (%): 91%
  Population Pyknosed Nuclei (%): 17%
  Population Tubulin-Different-Phenotype (%): 41%
  Total Cell Count: 285
[3]
  Population Apoptotic (%): 100%
  Population Fragmented Nuclei (%): 90%
  Population Healthy Nuclei (%): 0%
  Population Hoechst High Intensity Objects (%): 31%
  Population Membrane Permeable-Phenotype (%): 0%
  Population Mitochondria Different-Phenotype (%): 0%
  Population Mitotic Cells (%): 0%
  Population Normal (%): 68%
  Population Pyknosed Nuclei (%): 9%
  Population Tubulin-Different-Phenotype (%): 0%
  Total Cell Count: 16
[4]
  Population Apoptotic (%): 52%
  Population Fragmented Nuclei (%): 5%
  Population Healthy Nuclei (%): 72%
  Population Hoechst High Intensity Objects (%): 11%
  Population Membrane Permeable-Phenotype (%): 1%
  Population Mitochondria Different-Phenotype (%): 87%
  Population Mitotic Cells (%): 47%
  Population Normal (%): 88%
  Population Pyknosed Nuclei (%): 22%
  Population Tubulin-Different-Phenotype (%): 67%
  Total Cell Count: 303
[5]
  Population Apoptotic (%): 44%
  Population Fragmented Nuclei (%): 9%
  Population Healthy Nuclei (%): 77%
  Population Hoechst High Intensity Objects (%): 5%
  Population Membrane Permeable-Phenotype (%): 0%
  Population Mitochondria Different-Phenotype (%): 59%
  Population Mitotic Cells (%): 55%
  Population Normal (%): 94%
  Population Pyknosed Nuclei (%): 12%
  Population Tubulin-Different-Phenotype (%): 35%
  Total Cell Count: 527
[6]
  Population Apoptotic (%): 41%
  Population Fragmented Nuclei (%): 7%
  Population Healthy Nuclei (%): 82%
  Population Hoechst High Intensity Objects (%): 8%
  Population Mitochondria Different-Phenotype (%): 65%
  Population Mitotic Cells (%): 58%
  Population Normal (%): 91%
  Population Pyknosed Nuclei (%): 9%
  Population Tubulin-Different-Phenotype (%): 27%
  Total Cell Count: 403
[7]
  Population Apoptotic (%): 0%
  Population Fragmented Nuclei (%): 87%
  Population Healthy Nuclei (%): 12%
  Population Hoechst High Intensity Objects (%): 33%
  Population Membrane Permeable-Phenotype (%): 0%
  Population Mitochondria Different-Phenotype (%): 100%
  Population Mitotic Cells (%): 0%
  Population Normal (%): 66%
  Population Pyknosed Nuclei (%): 0%
  Population Tubulin-Different-Phenotype (%): 100%
  Total Cell Count: 12
[8]
  Population Apoptotic (%): 56%
  Population Fragmented Nuclei (%): 6%
  Population Healthy Nuclei (%): 73%
  Population Hoechst High Intensity Objects (%): 7%
  Population Mitochondria Different-Phenotype (%): 89%
  Population Mitotic Cells (%): 43%
  Population Normal (%): 93%
  Population Pyknosed Nuclei (%): 19%
  Population Tubulin-Different-Phenotype (%): 78%
  Total Cell Count: 357
[9]
  Population Apoptotic (%): 35%
  Population Fragmented Nuclei (%): 15%
  Population Healthy Nuclei (%): 75%
  Population Hoechst High Intensity Objects (%): 3%
  Population Membrane Permeable-Phenotype (%): 0%
  Population Mitochondria Different-Phenotype (%): 36%
  Population Mitotic Cells (%): 65%
  Population Normal (%): 96%
  Population Pyknosed Nuclei (%): 8%
  Population Tubulin-Different-Phenotype (%): 17%
  Total Cell Count: 744
[10]
  Population Apoptotic (%): 51%
  Population Fragmented Nuclei (%): 13%
  Population Healthy Nuclei (%): 79%
  Population Mitochondria Different-Phenotype (%): 42%
  Population Mitotic Cells (%): 48%
  Population Pyknosed Nuclei (%): 6%
  Total Cell Count: 547
[11]
  Population Apoptotic (%): 100%
  Population Fragmented Nuclei (%): 58%
  Population Healthy Nuclei (%): 25%
  Population Hoechst High Intensity Objects (%): 7%
  Population Membrane Permeable-Phenotype (%): 0%
  Population Mitochondria Different-Phenotype (%): 66%
  Population Mitotic Cells (%): 0%
  Population Normal (%): 92%
  Population Pyknosed Nuclei (%): 16%
  Population Tubulin-Different-Phenotype (%): 66%
  Total Cell Count: 13
[12]
  Population Apoptotic (%): 57%
  Population Fragmented Nuclei (%): 11%
  Population Healthy Nuclei (%): 76%
  Population Mitochondria Different-Phenotype (%): 76%
  Population Mitotic Cells (%): 42%
  Population Pyknosed Nuclei (%): 11%
  Population Tubulin-Different-Phenotype (%): 74%
  Total Cell Count: 427
